Results as given in ChEMBL document CHEMBL1126865, “Structure-activity relationship within a series of pyrazolidinone antibacterial agents. 2. Effect of side-chain modification on in vitro activity and pharmacokinetic parameters” (J Med Chem, 1993).
Converted amounts (≈) assume the structure as drawn.

Tests used:
[1] = Maximum concentration in male rats after iv administration of 20 mg/kg; type: ADME, organism-based; parameters: dose 20 mg/kg, route intravenous; settings: rat, in vivo
Outline: (§1)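 Male Sprague-Dawley rats were given 20 mg/kg IV in 0.9% saline through an indwelling jugular cannula, which was also used for serial blood sampling. Plasma and cumulative urine (citrate pH 6.5, metabolism cages) were collected over 6 h and stored at -70 °C. Levels were measured by agar well diffusion bioassay against standard curves in plasma or citrate. Half-life = 0.693/β; recovery as % of dose.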

[2] = (§2) Plasma half-life in rats after intravenous administration; type: ADME, organism-based; settings: rat; outline: as §1
[3] = Urinary recovery expressed as percentage dose in male rats after iv administration of 20 mg/kg; type: ADME, organism-based; parameters: dose 20 mg/kg, route intravenous; settings: rat, urine; outline: as §1
Klebsiella aerogenes = experiment: In vitro antibacterial activity against Enterobacter aerogenes C32; type: functional
Escherichia coli [4] = experiment: In vitro antibacterial activity against Escherichia coli EC14; type: functional
Haemophilus influenzae = experiment: In vitro antibacterial activity against Haemophilus influenza C.L; type: functional
Klebsiella pneumoniae = experiment: In vitro antibacterial activity against Klebsiella X26; type: functional
Pseudomonas aeruginosa = experiment: In vitro antibacterial activity against Pseudomonas PS72; type: functional
[5] = test system: Staphylococcus epidermidis; experiment: In vitro antibacterial activity against Staphylococcus epidermidis 222; type: functional
Staphylococcus aureus = experiment: In vitro antibacterial activity against Staphylococcus aureus X1.1; type: functional
Streptococcus pneumoniae = experiment: In vitro antibacterial activity against Streptococcus pneumoniae PARK; type: functional
[6] = Half-life period in male rats after iv administration of 20 mg/kg; type: ADME, organism-based; parameters: dose 20 mg/kg, route intravenous; settings: rat, in vivo; outline: as §1
[7] = (§3) Plasma half-life in monkey after intravenous administration; type: ADME, organism-based; settings: simiiformes
Outline: (§4)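 Male rhesus monkeys (n = 3) dosed iv at 30 mg/kg in 0.9% saline; plasma sampled from cephalic vein over 3 h. Drug levels by agar well diffusion bioassay (E. coli ATCC4157 or Proteus providentia XC24) against standard curves in spiked plasma. Samples stored at -70 °C. Half-life = 0.693/β, β the terminal slope of plasma vs time curve.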

[8] = Maximum concentration in male CD-1 mice after sc administration of 20 mg/kg; type: ADME, organism-based; parameters: dose 20 mg/kg, route subcutaneous; settings: CD-1, mouse, in vivo
Outline: (§5)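 Male CD-1 mice received 20 mg/kg in 0.9% saline, orally or subcutaneously. Cumulative urine over 0–4 h was collected from metabolism cages into 0.1 M sodium citrate, pH 6.5, and stored at -70 °C. Drug levels were measured by agar well diffusion bioassay (E. coli ATCC4157 or Proteus providentia XC24) against spiked standard curves. Half-life = 0.693/β (terminal slope); urinary recovery as % of dose.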

[9] = Half-life period in male CD-1 mice after sc administration of 20 mg/kg; type: ADME, organism-based; parameters: dose 20 mg/kg, route subcutaneous; settings: CD-1, mouse, in vivo; outline: as §5
[10] = Plasma binding in male rats […] expressed as percentage of plasma binding; type: ADME, organism-based; settings: rat, iv, read-out: Plasma binding (converted)
Outline: (§6)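 Binding was measured in vitro in pooled Sprague-Dawley rat plasma at a drug concentration of 20 μg/mL by ultrafiltration and reported as % bound.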

[11] = Urinary recovery expressed as percentage dose in male CD-1 mice after po administration of 20 mg/kg; type: ADME, organism-based; parameters: dose 20 mg/kg, route oral; settings: CD-1, mouse, urine; outline: as §5
Escherichia coli [12] = experiment: Effective dose against Escherichia coli EC14 after po administration in mice; type: functional
Escherichia coli [13] = experiment: Effective dose against Escherichia coli EC14 after sc administration in mice; type: functional
Escherichia coli [14] = experiment: Minimum inhibitory concentration against Escherichia coli EC14 after po administration in mice; type: functional
Escherichia coli [15] = experiment: Minimum inhibitory concentration against Escherichia coli EC14 after sc administration in mice; type: functional
Streptococcus pyogenes [16] = experiment: Effective dose against Streptococcus pyogenes (C203) after po administration in mice; type: functional
Streptococcus pyogenes [17] = experiment: Effective dose against Streptococcus pyogenes (C203) after sc administration in mice; type: functional
Streptococcus pyogenes [18] = experiment: Minimum inhibitory concentration against Streptococcus pyogenes (C203) after po administration in mice; type: functional
Streptococcus pyogenes [19] = experiment: Minimum inhibitory concentration against Streptococcus pyogenes (C203) after sc administration in mice; type: functional
[20] = Plasma half-life in human after intravenous administration; type: ADME, organism-based
Monkey = experiment: as §3; type: functional, organism-based; settings: Cercopithecidae; outline: as §4
Rattus norvegicus = experiment: as §2; type: functional, organism-based; outline: as §1
[21] = Urinary recovery in male CD-1 mice after po administration of 20 mg/kg; type: ADME, organism-based; parameters: dose 20 mg/kg, route oral; settings: CD-1, mouse, urine; outline: as §5
[22] = Urinary recovery in male rats after iv administration of 20 mg/kg; type: ADME, organism-based; parameters: dose 20 mg/kg, route intravenous; settings: rat, urine; outline: as §1
[23] = Plasma binding expressed as percentage in rats […]; type: ADME, organism-based; settings: rat, iv, read-out: Plasma binding (converted); outline: as §6

| Structure (SMILES) | Cmax [1] [µg/mL] | half-life [2] [min] | dose excreted [3] [%] | MIC (Klebsiella aerogenes) [µg/mL] | MIC (Escherichia coli [4]) [µg/mL] | MIC (Haemophilus influenzae) [µg/mL] | MIC (Klebsiella pneumoniae) [µg/mL] | MIC (Pseudomonas aeruginosa) [µg/mL] | MIC [5] [µg/mL] | MIC (Staphylococcus aureus) [µg/mL] | MIC (Streptococcus pneumoniae) [µg/mL] | half-life [6] [min] | further results |
| --- | --- | --- | --- | --- | --- | --- | --- | --- | --- | --- | --- | --- | --- |
| CO/N=C(\C(=O)N[C@H]1CN2CC(C#N)=C(C(=O)O)N2C1=O)c1csc(N)n1 | 120 | 18 | 87.8 | 1 (≈ 2.56 µM) | 0.25 (≈ 0.639 µM) | 0.5 (≈ 1.28 µM) | 0.25 (≈ 0.639 µM) | > 128 | 64 (≈ 164 µM) | 64 (≈ 164 µM) | 0.25 (≈ 0.639 µM) | 17.9 | Cmax [8]: 71 µg/mL; half-life [9]: 12.2 min; fraction unbound [10]: 0.585; dose excreted [11]: < 2%; ED50 (Escherichia coli [12]): 7.87 mg/kg; ED50 (Escherichia coli [13]): 0.67 mg/kg; MIC (Escherichia coli [14]): 0.25 µg/mL (≈ 0.639 µM); MIC (Escherichia coli [15]): 0.25 µg/mL (≈ 0.639 µM); ED50 (Streptococcus pyogenes [16]): 6.68 mg/kg; ED50 (Streptococcus pyogenes [17]): 0.625 mg/kg; MIC (Streptococcus pyogenes [18]): 0.25 µg/mL (≈ 0.639 µM); MIC (Streptococcus pyogenes [19]): 0.25 µg/mL (≈ 0.639 µM) |
| Cn1nnnc1SCC1=C(C(=O)O)N2C(=O)[C@@H](NC(=O)[C@H](O)c3ccccc3)[C@H]2SC1 [CEFAMANDOLE] |  |  |  |  |  |  |  |  |  |  |  |  | half-life [20]: 48 min; T1/2 (Monkey): 34 min; T1/2 (Rattus norvegicus): 15 min |
| CC(C)(O/N=C(\C(=O)N[C@@H]1C(=O)N2C(C(=O)[O-])=C(C[n+]3ccccc3)CS[C@H]12)c1csc(N)n1)C(=O)O [CEFTAZIDIME] |  | 23 |  |  |  |  |  |  |  |  |  |  | half-life [7]: 49 min; half-life [20]: 108 min |
| CCCCO/N=C(/C(=O)N[C@H]1CN2CC(C#N)=C(C(=O)O)N2C1=O)c1csc(N)n1 |  |  |  | 2 (≈ 4.61 µM) | 1 (≈ 2.31 µM) | 0.125 (≈ 0.288 µM) | 0.06 (≈ 0.138 µM) | > 128 | 16 (≈ 36.9 µM) | 16 (≈ 36.9 µM) | 0.125 (≈ 0.288 µM) |  |  |

Continued by falling MIC (Klebsiella aerogenes), values first:

| Cmax [1] [µg/mL] | half-life [2] [min] | dose excreted [3] [%] | MIC (Klebsiella aerogenes) [µg/mL] | MIC (Escherichia coli [4]) [µg/mL] | MIC (Haemophilus influenzae) [µg/mL] | MIC (Klebsiella pneumoniae) [µg/mL] | MIC (Pseudomonas aeruginosa) [µg/mL] | MIC [5] [µg/mL] | MIC (Staphylococcus aureus) [µg/mL] | MIC (Streptococcus pneumoniae) [µg/mL] | half-life [6] [min] | Structure (SMILES) | further results |
| --- | --- | --- | --- | --- | --- | --- | --- | --- | --- | --- | --- | --- | --- |
| 74.3 | 15 | 44.2 | 0.5 (≈ 0.96 µM) | 0.125 (≈ 0.24 µM) | 0.125 (≈ 0.24 µM) | 0.03 (≈ 0.0576 µM) | > 128 | 16 (≈ 30.7 µM) | 8 (≈ 15.4 µM) | 0.06 (≈ 0.115 µM) | 14.7 | CCCS(=O)(=O)C1=C(C(=O)O)N2C(=O)[C@@H](NC(=O)/C(=N/OCCCl)c3csc(N)n3)CN2C1 |  |
|  |  |  | 0.5 (≈ 1.03 µM) | 0.125 (≈ 0.258 µM) | 0.125 (≈ 0.258 µM) | 0.06 (≈ 0.124 µM) | > 128 | 4 (≈ 8.26 µM) | 8 (≈ 16.5 µM) | 0.125 (≈ 0.258 µM) |  | N#CC1=C(C(=O)O)N2C(=O)[C@@H](NC(=O)/C(=N/OCCBr)c3csc(N)n3)CN2C1 |  |
| 70.3 | 11 | 53.1 | 0.25 (≈ 0.516 µM) | 0.06 (≈ 0.124 µM) | 0.125 (≈ 0.258 µM) | 0.015 (≈ 0.031 µM) | 128 (≈ 264 µM) | 8 (≈ 16.5 µM) | 4 (≈ 8.26 µM) | 0.06 (≈ 0.124 µM) | 11.3 | C=CCCO/N=C(/C(=O)N[C@H]1CN2CC(S(C)(=O)=O)=C(C(=O)O)N2C1=O)c1csc(N)n1 | half-life [7]: 36 min |
| 120 | 25 |  | 0.25 (≈ 0.562 µM) | 0.06 (≈ 0.135 µM) | 0.5 (≈ 1.12 µM) | 0.125 (≈ 0.281 µM) | > 128 | 64 (≈ 144 µM) | 32 (≈ 72 µM) | 0.25 (≈ 0.562 µM) | 24.7 | CO/N=C(\C(=O)NC1CN2CC(S(C)(=O)=O)=C(C(=O)O)N2C1=O)c1csc(N)n1 (stereo not given) | Cmax [8]: 53.8 µg/mL; half-life [9]: 10.6 min; dose excreted [21]: < 2%; dose excreted [22]: 80.4%; ED50 (Escherichia coli [12]): 7.93 mg/kg; ED50 (Escherichia coli [13]): < 0.625 mg/kg; MIC (Escherichia coli [14]): 0.06 µg/mL (≈ 0.135 µM); MIC (Escherichia coli [15]): 0.06 µg/mL (≈ 0.135 µM); ED50 (Streptococcus pyogenes [16]): 13.5 mg/kg; ED50 (Streptococcus pyogenes [17]): 1.8 mg/kg; MIC (Streptococcus pyogenes [18]): 0.03 µg/mL (≈ 0.0675 µM); MIC (Streptococcus pyogenes [19]): 0.03 µg/mL (≈ 0.0675 µM); fraction unbound [23]: 0.78 |
